Screens (PubChem)
Compounds with a hit are over-represented: about 2% of the library has one in this group of screens.
PglD inh: C. jejuni PglD acetyltransferase inhibitors, primary screen, biochemical, DTNB colorimetric, single point | actives 0.098% (n = 360,000) | UDP-N-acetylbacillosamine N-acetyltransferase PglD (Campylobacter jejuni) | AID 602405, 2012 | purified PglD enzyme, DTNB colorimetric CoA detection | inhibition, % at 12.5 µM; in the data active = inhibition above about 16%, passing the limit was not always enough; inconclusive = no clear call, values can overlap the other calls
RAD52 anneal inh: RAD52 DNA annealing inhibitors, primary screen, biochemical, FRET, single point, set 2; DNA repair protein RAD52 homolog (Homo sapiens), P43351; recombinant RAD52 DNA annealing, FRET fluorescence; inhibition, % at 18.7 µM; actives 0.46% (n = 360,000); AID 651710, 2012;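 active = every replicate showing at least 50% inhibition; inconclusive = mean inhibition at least 50% but not in every replicate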
RAD54 branch: inhibitors of human RAD54 branch migration, primary screen, biochemical, fluorescence, single point. DNA repair and recombination protein RAD54-like (Homo sapiens), Q92698. RAD54 Holliday junction branch migration, FAM/BHQ fluorescence. inhibition, % at 10.4 µM. actives 0.14% (n = 360,000). AID 602329, 2012;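 active = mean normalized replicate activity at least 40 and at least half of replicates scoring 40 or more; inconclusive = only one of the two criteria met; inactive = mean below 40 and under half of replicates reaching 40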;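 also: inhibitors cause a drop in the FAM fluorescence signal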
rRNA inh HTS: reduced GFP signal of wild-type E. coli, primary screen, bacterial rRNA inhibitor project, GFP/RFP fluorescence, OD600, single point. E. coli WT GFP vs humanized-ribosome RFP mutants, 24 h; stronger effect = lower value; DMSO median 0, no signal -100. GFP signal change (wild-type ribosome), % (test concentration not listed). actives 1.6% (n = 350,000). AID 720706, 2013;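 active = significant combined selectivity score with lowered wild-type GFP, culture density cut under 30%, mutant RFP and density less affected; inactive = any of these conditions unmet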
E-selectin induc: E-selectin induction in HUVECs, primary screen, imaging, HUVEC, immunofluorescence imaging, single point. P16581. activation, % at 7.58 µM. actives 0.37% (n = 260,000). normalized: neutral wells 0, TNF-alpha wells 100. AID 686992, 2013;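 active = mean E-selectin-positive cell signal at least 10% of the positive control, reached in at least 60% of replicates, without over 20% cell loss; inconclusive = no rule given, readout overlaps actives, possibly toxicity-flagged; inactive = the rest, including those meeting only one limit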
Target sequence (P16581 whole entry, looked up): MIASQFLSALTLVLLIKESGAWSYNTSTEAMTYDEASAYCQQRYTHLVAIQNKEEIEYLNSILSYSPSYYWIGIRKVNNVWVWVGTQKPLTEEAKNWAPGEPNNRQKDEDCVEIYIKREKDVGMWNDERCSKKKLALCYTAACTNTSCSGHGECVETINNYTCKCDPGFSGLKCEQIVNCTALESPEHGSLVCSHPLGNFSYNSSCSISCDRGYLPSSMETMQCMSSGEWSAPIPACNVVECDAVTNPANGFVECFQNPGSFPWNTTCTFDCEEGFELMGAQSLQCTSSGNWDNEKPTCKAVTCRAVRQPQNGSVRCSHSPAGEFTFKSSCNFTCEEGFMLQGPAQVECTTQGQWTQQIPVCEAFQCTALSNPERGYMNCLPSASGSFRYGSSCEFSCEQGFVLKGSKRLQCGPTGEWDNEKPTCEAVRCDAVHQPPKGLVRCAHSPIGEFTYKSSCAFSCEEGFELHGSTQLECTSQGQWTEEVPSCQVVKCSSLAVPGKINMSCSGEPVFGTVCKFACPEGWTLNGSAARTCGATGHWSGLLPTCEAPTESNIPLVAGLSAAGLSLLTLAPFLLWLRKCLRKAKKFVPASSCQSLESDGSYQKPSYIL
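assay system = HUVEC, human umbilical vein endothelial cells | input = 3,000 HUVEC seeded per well | medium = EGM-2 growth medium on 0.1% gelatin-coated wells | dosing = one compound dose added by pin transfer | signal = immunofluorescence imaging | read-out basis = % PE-positive cells | control set = TNF-alpha, DMSO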
Xi reactivation: activators of inactive X chromosome reactivation, primary screen, imaging, XiGFP fibroblasts, GFP high-content imaging, set 2; actives 0.055% (n = 360,000); activation, % at 7.58 µM; XiGFP mouse fibroblasts, % GFP-positive cells imaging, 3 d; cells co-treated with 5-aza-dC sensitizer; scaled so ellipticine positive control = 100%;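 active = mean normalized replicate activation at least 10% and every replicate at or above 10%; inconclusive = only one of the two criteria met; inactive = mean below 10% and not all replicates reach 10%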
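System: XiGFP fibroblasts, SV40-immortalized. Medium: DMEM plus 5-aza-dC sensitizer. Doses: single point. Timing: 3 d treatment, 15 min room-temperature fixation. Control set: ellipticine 6 µM.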
AID977621: growth inhibition of wild-type GFP E. coli, dose response, H69 mutant RFP, cherry-pick | AID 977621, 2014 | activity change, negative = inhibition at 50 µM | E. coli wild-type GFP strain growth, fluorescence, 24 h | 1,900 tested, under 10 active | shares compounds with rRNA inh HTS;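 active = Wild-type ribosome reporter drop at least double the humanized mutant ribosome reporter drop, growth loss under a set limit; inconclusive = no clear call, values can overlap the other calls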;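 also: wild-type GFP and H69 mutant RFP strains grown together 50/50 in each well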
AID977628: E. coli growth inhibition, wild-type GFP versus h24 humanized RFP strain, dose response, h24 mutant RFP vs wild-type GFP, cherry-pick. shares compounds with rRNA inh HTS. E. coli WT GFP strain growth, fluorescence, 24 h. activity change, negative = inhibition at 50 µM. 1,900 tested, under 10 active. AID 977628, 2014;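 active = compound lowering the normal-ribosome reporter at least twice as much as the humanized-ribosome reporter, growth loss under a set limit; inconclusive = no clear call, values can overlap the other calls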;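 also: wild-type GFP and h24 humanized RFP strains co-cultured 1 to 1 per well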
Large screens that a line does not name were inactive (follow-up assays come after a bar, where shown); ! = a repeat was not active.

Cc1cc([N+](=O)[O-])nn1CC(=O)Nc1cc(F)ccc1F	rRNA inh HTS -18 (no result: PglD inh, RAD54 branch) | AID977621 inactive | AID977628 inconclusive
Cc1cc(-c2ccc(C)c(S(=O)(=O)NCC3CCN(Cc4ccccc4F)CC3)c2)on1	rRNA inh HTS -16 | AID977621 inactive | AID977628 inactive
O=S(=O)(c1ccc(F)cc1)N1C[C@@H]2N[C@H](C1)C2c1ccc(/C=C/c2ccccc2)cc1 (stereo partly specified)	rRNA inh HTS -27.7! (no result: PglD inh, RAD52 anneal inh, RAD54 branch) | AID977621 inactive
O=C(CN1CCOCC1)N[C@H]1CC[C@H](CCNC(=O)C2CCC2)O[C@@H]1CO	none
O=C(OCC1COc2ccccc2O1)c1ccccc1F (stereo unspecified)	rRNA inh HTS -20 (no result: E-selectin induc, Xi reactivation) | AID977621 inactive | AID977628 inactive
COc1ccc(OC)c(-c2nn(-c3ccccc3)cc2C(=O)N2CCc3ccccc3C2)c1	rRNA inh HTS -16.4 (no result: E-selectin induc) | AID977621 inactive
Cc1ccc(CN(C)C(=O)c2ccc(NS(=O)(=O)c3ccc4[nH]c(=O)[nH]c4c3)cc2)cc1	none (no result: E-selectin induc)
O=C(NC(=S)Nc1ccc(S(=O)(=O)Nc2nccs2)cc1)c1ccccc1	none (no result: RAD52 anneal inh, rRNA inh HTS)
CCC(=O)N(C)C[C@@H]1Oc2ncc(C#CCC(C)C)cc2C(=O)N([C@@H](C)CO)C[C@H]1C	none
CCOc1ccc(CN(C)C(=O)c2ccc(NS(=O)(=O)c3ccc4[nH]c(=O)[nH]c4c3)cc2)cc1	rRNA inh HTS -17 | AID977621 inactive | AID977628 inconclusive
O=C(O)CN1C(=O)/C(=C\c2ccccc2OCc2ccccc2)SC1=S	none
O=C(Nc1ncccn1)c1ccc([N+](=O)[O-])o1	rRNA inh HTS -18 (no result: PglD inh, RAD54 branch, E-selectin induc) | AID977621 inactive | AID977628 inconclusive
COc1ccc(S(=O)(=O)Nc2ccc3c(c2)C(=O)N([C@H](C)CO)C[C@H](C)[C@H](CN(C)C(=O)Nc2cccc4ccccc24)O3)cc1	none
Cc1cc(C(=O)COC(=O)CNC(=O)c2ccccc2)c(C)n1CC1CCCO1 (stereo unspecified)	rRNA inh HTS -20 (no result: PglD inh, RAD54 branch) | AID977621 inactive | AID977628 inactive
COc1ccccc1-c1noc2ncnc(Nc3ccccc3C)c12	rRNA inh HTS -27 (no result: E-selectin induc) | AID977621 inactive | AID977628 inactive
CC1CCCC(NC(=O)CSc2ccc(F)cc2)C1C (stereo unspecified)	none
C[C@@H]1CN([C@H](C)CO)C(=O)c2cc(NS(=O)(=O)c3ccc(Cl)cc3)ccc2O[C@@H](C)CCCCO[C@@H]1CN(C)Cc1ccc2c(c1)OCO2	none (no result: E-selectin induc)
CCCNC(=O)N(C)C[C@@H]1Oc2ncc(C#Cc3ccncc3)cc2C(=O)N([C@@H](C)CO)C[C@@H]1C	none
CO[C@H]1CN(C)C(=O)c2ccc(NC(=O)C3CC3)cc2OC[C@H](C)N(Cc2ccccc2)C[C@H]1C	none
COc1ccc2sc(N3C(=O)CC(Cc4cccc(C)c4)C3=O)nc2c1 (stereo unspecified)	rRNA inh HTS -33 (no result: E-selectin induc, Xi reactivation) | AID977628 inconclusive
Cc1cccc(N2Cc3ccc(Br)cc3C2)c1	rRNA inh HTS -21 (no result: PglD inh, RAD54 branch, E-selectin induc) | AID977621 inactive | AID977628 inactive
COc1ccc(CNC(=O)c2cc3c(c(-c4cccc(-c5ccc(C#N)cc5)c4)n2)[C@@H](CCO)N([S@](=O)C(C)(C)C)C3)cc1	none
CCOC(=O)c1cnc2c(c(C)nn2C)c1Oc1cc(Cl)cc(Cl)c1	none (no result: PglD inh, RAD54 branch)
Cc1cc(C)cc(NS(=O)(=O)c2cc(C(=O)NCc3ccccn3)ccc2Cl)c1	rRNA inh HTS -20 | AID977621 inactive | AID977628 inactive
CCN(CC)C(=O)c1ccc(COc2ccccc2Cl)o1	rRNA inh HTS -20 (no result: PglD inh, RAD54 branch) | AID977621 inactive | AID977628 inactive
O=C(NC1CCCCC1)[C@H]1[C@H](CO)[C@H]2Cn3c(cccc3=O)[C@H]2N1C(=O)CC1CC1	none
FC(F)(F)c1cnc(Oc2cccc3ccccc23)c(Cl)c1	none (no result: PglD inh, RAD54 branch)
COCC(C)NC(=O)c1nn(Cc2ccccc2)c(=O)c2ccccc12 (stereo unspecified)	rRNA inh HTS -13.0 (no result: E-selectin induc) | AID977621 inactive | AID977628 inactive
COc1ccccc1-c1noc2ncnc(Nc3cccc(C)c3C)c12	rRNA inh HTS -16 | AID977621 inactive | AID977628 inactive
C[C@@H]1CN([C@H](C)CO)S(=O)(=O)c2ccc(C3=CCCC3)cc2O[C@H]1CN(C)C(=O)c1ccccn1	none
O=C(Cc1ccccc1)NC(NC(=O)Cc1ccccc1)c1cccc([N+](=O)[O-])c1	none (no result: PglD inh, RAD54 branch, E-selectin induc)
CNC[C@@H]1Oc2cc(C#CCN(C)C)ccc2S(=O)(=O)N([C@@H](C)CO)C[C@@H]1C	none
O=C(Nc1cccc(F)c1)N1[C@@H]2CNC[C@H]1C2c1ccc(-c2ccncc2)cc1 (stereo partly specified)	rRNA inh HTS -25 (no result: PglD inh, RAD54 branch) | AID977621 inactive | AID977628 inactive
O=C(Nc1ccc(C(F)(F)F)cc1)C1CCN(c2cnccn2)CC1	rRNA inh HTS -31 (no result: E-selectin induc) | AID977621 inactive | AID977628 inactive
c1ccc2c(c1)CSc1ccccc1N2	rRNA inh HTS -24 | AID977621 inactive | AID977628 inactive
CC1(C)C(=O)N(c2ccccc2Cl)C(=O)c2ccccc21	none
O=[N+]([O-])c1ccc(N2CCCC2)cc1N1CCCC1	none (no result: RAD52 anneal inh, rRNA inh HTS, E-selectin induc, Xi reactivation)
CO[C@@H]1CN(C)C(=O)c2cc(NC(=O)C3CCCC3)ccc2OC[C@@H](C)N(S(C)(=O)=O)C[C@@H]1C	none
N#C[C@H]1[C@H](c2ccc(-c3cccnc3)cc2)[C@H](CO)N1C(=O)C1CCC1	none
COc1ccc(C#Cc2ccc([C@@H]3[C@@H](CO)N4CCCCN(C(=O)Nc5ccc(F)cc5)C[C@H]34)cc2)cc1	rRNA inh HTS -48 | AID977628 inconclusive
Cc1cc(C(=O)Nc2cccc3c2O[C@@H](CN(C)C(=O)NC(C)C)[C@@H](C)CN([C@H](C)CO)C3=O)n(C)n1	none
NC(=O)C1CCN(c2cc(Cl)ccc2[N+](=O)[O-])CC1	rRNA inh HTS -22.1 (no result: PglD inh, RAD54 branch) | AID977621 inactive
